Common to all, as to type: functional
The subject of assay [1] is Campylobacter jejuni. As to the kind of experiment: Antibacterial activity against susceptible Campylobacter jejuni isolates by disk diffusion test. Conditions: for MIC: Campylobacter jejuni. The method in brief: (§1)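 Isolate suspensions were made in Mueller-Hinton broth to 0.5 McFarland and spread on Mueller-Hinton agar with 5% sheep blood. Disks used were erythromycin 15 μg and ciprofloxacin 5 μg. Plates were held at 37°C for 48 h, and inhibition zone diameters were measured with slipping calipers; 6 mm means no zone.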
(In general: A growth-free zone around the sample is the usual read-out of agar diffusion tests.)

In assay [2] the test system is Campylobacter jejuni. Put plainly: Antibacterial activity against erythromycin-resistant Campylobacter jejuni isolates by agar dilution test. In a few lines: (§2)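 Agar dilution MICs of clinical C. jejuni isolates, run at 37°C following CLSI recommendations; C. jejuni ATCC 33560 served as control strain.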
Background: In agar dilution the substance is mixed into plates at graded concentrations.

Assay [3] has as its system Campylobacter jejuni. Put plainly: Antibacterial activity against erythromycin-resistant Campylobacter jejuni isolates by disk diffusion test. The method in brief: as §1
Assay [4] has as its system Campylobacter jejuni. As to the kind of experiment: Antibacterial activity against susceptible Campylobacter jejuni isolates by agar dilution test. The method in brief: as §2
The subject of assay [5] is Campylobacter jejuni. As to the kind of experiment: Antimicrobial activity against ciprofloxacin-resistant Campylobacter jejuni isolates by disk diffusion test. The method in brief:
as §1

Assay [6] deals with Campylobacter jejuni. Put plainly: Antimicrobial activity against ciprofloxacin-resistant Campylobacter jejuni isolate by agar dilution test. The method in brief:
as §2

The values below come from ChEMBL document CHEMBL1147108, “Comparison of disk diffusion and agar dilution methods for erythromycin and ciprofloxacin susceptibility testing of Campylobacter jejuni subsp. jejuni” (2007).

Broadly, the MIC is the lowest concentration that inhibits growth of the organism.

Converted amounts (≈) assume the structure as drawn.

As for `CC[C@H]1OC(=O)[C@H](C)[C@@H](O[C@H]2C[C@@](C)(OC)[C@@H](O)[C@H](C)O2)[C@H](C)[C@@H](O[C@@H]2O[C@H](C)C[C@H](N(C)C)[C@H]2O)[C@](C)(O)C[C@@H](C)C(=O)[C@H](C)[C@@H](O)[C@]1(C)O` [ERYTHROMYCIN], the figures for the “inhibition zone (IZ)” value in the assay with Campylobacter jejuni [1] and in the assay with Campylobacter jejuni [3] were 17.5 mm and 6 mm, respectively. The MIC against Campylobacter jejuni [1] is 0.06 µg/mL (≈ 0.0818 µM); against Campylobacter jejuni [2], at least 256 µg/mL; in the assay on Campylobacter jejuni [3] (Campylobacter jejuni) it was at least 256 µg/mL; against Campylobacter jejuni [4], 0.06 µg/mL (≈ 0.0818 µM).
With `O=C(O)c1cn(C2CC2)c2cc(N3CCNCC3)c(F)cc2c1=O` [CIPROFLOXACIN], the “inhibition zone (IZ)” value is given as 21 mm in the assay with Campylobacter jejuni [1] and 6 mm in the assay on Campylobacter jejuni [5]. For the same compound, the MIC against Campylobacter jejuni [1] turned out to be 0.06 µg/mL (≈ 0.181 µM); against Campylobacter jejuni [5] (Campylobacter jejuni), 4 µg/mL (≈ 12.1 µM); against Campylobacter jejuni [6] it was 4 µg/mL (≈ 12.1 µM); against Campylobacter jejuni [4], 0.06 µg/mL (≈ 0.181 µM).
